ChEMBL document CHEMBL2163279, “Discovery of novel small molecule inhibitors of dengue viral NS2B-NS3 protease using virtual screening and scaffold hopping” (J Med Chem, 2012)

Columns and labels:
[1] = (§1) Inhibition of Dengue virus 2 NS2B-NS3 protease preincubated for 15 mins before Dabcyl- Lys-Gln-Arg-Arg-Gly-Arg-Ile-Glu-Edans substrate addition by fluorimetric assay; parameters: species or system dengue virus type 2
[2] = tested on: dengue virus type 2; assay: Inhibition of Dengue virus 2 NS2B-NS3 protease at 100 uM preincubated for 15 mins before Dabcyl- Lys-Gln-Arg-Arg-Gly-Arg-Ile-Glu-Edans substrate addition by fluorimetric assay
[3] = tested on: dengue virus type 2; assay: Antiviral activity against Dengue virus 2 infected in BHK-D2RepT cells assessed as reduction in viral replication incubated for 48 hrs by luciferase reporter replicon-based assay; type: functional, organism-based
In short: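 Cells used were BHK-D2RepT: BHK carrying a DENV-2 (New Guinea C) firefly-luciferase replicon, maintained in DMEM/10% FBS/200 μg/mL G418. Seeded at 5×10⁴ cells/well for 24 h, then exposed to compound for 48 h (DMSO <0.2%). Medium was replaced before the Bright-Glo luciferase read. Triplicate wells with six control wells. IC50 is the concentration giving 50% of control luciferase signal; mean of three independent experiments.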

[4] = Selectivity index, ratio of CC50 for BHK cells to IC50 for Dengue virus 2 infected in BHK-D2RepT cells; type: functional
In short: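 Selectivity index = CC50 / IC50. CC50 is from the 48 h MTT assay in nontransfected BHK cells; IC50 is from the 48 h luciferase read in BHK-D2RepT replicon cells, 96-well format.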

[5] = Cytotoxicity against BHK cells incubated for 48 hrs by MTT assay; type: cell-based, Mesocricetus auratus; details: hamster
In short: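 Nontransfected BHK cells, about 5×10⁴ per well, were treated the next day with various compound concentrations for 48 h. Viability was measured by MTT. CC50 is the concentration giving 50% of control cell number; mean of three independent experiments.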

[6] = tested on: dengue virus type 2; assay: as §1
[7] = tested on: dengue virus type 2; assay: Inhibition of Dengue virus 2 NS2B-NS3 protease at 12.5 uM preincubated for 15 mins before substrate addition
[8] = tested on: dengue virus type 2; assay: Inhibition of Dengue virus 2 NS2B-NS3 protease at 50 uM preincubated for 15 mins before substrate addition
[9] = tested on: dengue virus type 2; assay: Inhibition of Dengue virus 2 NS2B-NS3 protease at 25 uM preincubated for 15 mins before substrate addition

| SMILES | IC50 [1] [µM] | inhibition [2] [%] | further results |
| --- | --- | --- | --- |
| O=C(CCCC(=O)/C(=C\c1ccc2c(c1)OCO2)CC(=O)c1ccccc1)OCCCl | 242 |  |  |
| CCNC(=S)N/N=C\c1cc(C(=O)OCC)cc(/C=N\NC(=S)NCC)c1O | > 100 | 28.2 |  |
| CCOC(=O)c1cc(/C=N/Nc2ccc(C(C)C)cc2)c(O)c(/C=N/Nc2ccc(C(C)C)cc2)c1 | 39.5 |  | IC50 [3]: 8 µM; Ratio CC50/IC50 [4]: 3.7; CC50 at 48 h [5]: 29.7 µM |
| COc1ccc(-c2csc(N3N=C(c4ccc([N+](=O)[O-])cc4)/C(=N\Nc4ccc(C(N)=O)cc4)C3=O)n2)cc1 | 220 |  |  |
| O=C(N/N=C\Cc1ccccc1)c1cc(/C=N/Nc2cccc(C(F)(F)F)c2)nc2ccccc12 | 19.8 |  | IC50 [3]: 73.4 µM; Ratio CC50/IC50 [4]: 0.2; CC50 at 48 h [5]: 16.4 µM |
| CCOC(=O)c1cc(C)c(O)c(/C=N/Nc2nc3ccccc3[nH]2)c1 | 48.6 |  |  |
| O=C(N/N=C\C=C\c1ccccc1)c1cc(/C=N/Nc2cccc([N+](=O)[O-])c2)nc2ccccc12 | 22 |  | IC50 [3]: 74.9 µM; Ratio CC50/IC50 [4]: 0.3; CC50 at 48 h [5]: 25 µM |
| NS(=O)(=O)c1ccc(N/N=C/c2cc(C(=O)NCCCc3ccccc3)c3ccccc3n2)cc1 | > 100 | 20.6 |  |
| O=C(N/N=C\Cc1ccccc1)c1cc(/C=N/Nc2cccc(Br)c2)nc2ccccc12 | 9.45 |  | IC50 [3]: 24.7 µM; Ratio CC50/IC50 [4]: >4.1; CC50 at 48 h [5]: > 100 µM |
| O=C(N/N=C\Cc1ccccc1)c1cc(/C=N/Nc2cccc(Cl)c2)nc2ccccc12 | 28.1 |  | IC50 [3]: 61.3 µM; Ratio CC50/IC50 [4]: 0.3; CC50 at 48 h [5]: 19.7 µM |
| Oc1c(/C=N/Nc2nc3ccccc3[nH]2)cccc1/C=N/Nc1nc2ccccc2[nH]1 | > 100 | 31.9 |  |
| COc1cc(/C=C/C(=O)CC(=O)/C=C/c2ccc(O)c(OC)c2)ccc1O [CURCUMIN] |  |  | IC50 [3]: 4.2 µM; Ratio CC50/IC50 [4]: 3.5; CC50 at 48 h [5]: 14.8 µM |
| O=C(NCCCc1ccccc1)c1cc(/C=N/Nc2cccc(Br)c2)nc2ccccc12 | > 100 | 24.2 |  |
| O=C(NCCCc1ccccc1)c1cc(/C=N/Nc2cccc(Cl)c2)nc2ccccc12 | > 100 | 32.1 |  |
| NS(=O)(=O)c1ccc(N/N=C/c2cc(C(=O)N/N=C\Cc3ccccc3)c3ccccc3n2)cc1 | > 100 | 31.1 |  |
| O=C(N/N=C\C=C\c1ccccc1)c1cc(/C=N/Nc2cccc(C(F)(F)F)c2)nc2ccccc12 | > 100 | 27.4 |  |
| O=C(N/N=C\CCc1ccccc1)c1cc(/C=N/Nc2cccc(C(F)(F)F)c2)nc2ccccc12 | > 100 | 20.9 |  |
| NS(=O)(=O)c1ccc(N/N=C/c2cc(C(=O)NCCCCc3ccccc3)c3ccccc3n2)cc1 | > 100 | 29.4 |  |

| SMILES | IC50 [1] [µM] | inhibition [2] [%] | further results |
| --- | --- | --- | --- |
| NS(=O)(=O)c1ccc(N/N=C/c2cc(C(=O)N/N=C/c3cccc(O)c3)c3ccccc3n2)cc1 | 7.83 |  |  |
| O=C(NCCCCc1ccccc1)c1cc(/C=N/Nc2cccc(Br)c2)nc2ccccc12 | > 100 | 30.6 |  |
| O=C(N/N=C\CCc1ccccc1)c1cc(/C=N/Nc2cccc(Br)c2)nc2ccccc12 | 19.9 |  |  |
| CCOC(=O)c1cc(/C=N/Nc2nc3ccccc3[nH]2)cc(/C=N/Nc2nc3ccccc3[nH]2)c1 | 29.5 |  |  |
| CCOC(=O)c1cc(/C=N/N2C(=O)c3ccccc3C2=O)c(O)c(/C=N/N2C(=O)c3ccccc3C2=O)c1 | > 100 | 28 |  |
| O=C(N/N=C/CCc1ccccc1)c1cc(/C=N/Nc2cccc(Cl)c2)nc2ccccc12 | 29 |  |  |
| CCOC(=O)c1cc(/C=N/Nc2ccc([N+](=O)[O-])cc2)c(O)c(/C=N/Nc2ccc([N+](=O)[O-])cc2)c1 | 14.6 |  |  |
| O=C(O)c1cccc(N/N=C/c2cc(C(=O)NCCCCc3ccccc3)c3ccccc3n2)c1 | 35.3 |  | IC50 [3]: 11 µM; Ratio CC50/IC50 [4]: 4.5; CC50 at 48 h [5]: 49.7 µM |
| CCOC(=O)c1cc(/C=N/Nc2nc3ccccc3[nH]2)c(O)c(/C=N/Nc2nc3ccccc3[nH]2)c1 | 13.1 |  | IC50 [3]: 35.9 µM; Ratio CC50/IC50 [4]: 0.4; CC50 at 48 h [5]: 12.6 µM; inhibition [6]: Dose-dependent effect |
| O=C(N/N=C\C=C\c1ccccc1)c1cc(/C=N/Nc2cccc(Cl)c2)nc2ccccc12 | 14.3 |  |  |
| COc1c(C)c2c(c(O)c1C/C=C(\C)CCC(=O)O)C(=O)OC2 [MYCOPHENOLIC ACID] |  |  | IC50 [3]: 0.7 µM; Ratio CC50/IC50 [4]: 2.7; CC50 at 48 h [5]: 1.9 µM |
| CCOC(=O)c1cc(/C=N/NC(=O)c2ccc3c(c2)OCO3)c(O)c(/C=N/NC(=O)c2ccc3c(c2)OCO3)c1 | > 100 | 35.4 |  |
| CCOC(=O)c1cc(/C=N/NC(=O)Nc2ccccc2)c(O)c(/C=N/NC(=O)Nc2ccccc2)c1 | > 100 | 44.1 |  |
| NS(=O)(=O)c1ccc(N/N=C/c2cc(C(=O)N/N=C\CCc3ccccc3)c3ccccc3n2)cc1 | 36 |  |  |
| NS(=O)(=O)c1ccc(N/N=C/c2cc(C(=O)N/N=C\C=C\c3ccccc3)c3ccccc3n2)cc1 | 7.46 |  | inhibition [7]: 21.4%; inhibition [8]: 63.3%; inhibition [9]: 37.1%; inhibition [6]: Dose-dependent effect |
| CCOC(=O)c1cc(/C=N\NC(N)=S)c(O)c(/C=N\NC(N)=S)c1 | > 100 | 24.4 |  |
| O=C(O)c1cccc(N/N=C/c2cc(C(=O)NCCCc3ccccc3)c3ccccc3n2)c1 | 41.2 |  | IC50 [3]: 30.9 µM; Ratio CC50/IC50 [4]: 2.1; CC50 at 48 h [5]: 64.3 µM |
